From PubChem
Sampled rows, rich in hits. Any-hit rate of the full collection: about 1.6%.
LEDGF integ inh = blocks HIV-1 LEDGF/p75-dependent DNA integration. TR-FRET IN-LEDGF/p75 DNA integration, Eu/Cy5. inhibition, % at 3.7 µM. hit rate 0.64% among 370,000. AID 743269;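 active means inhibition above the screen-wide mean plus 3 SD, cut at about 13% in these data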;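 further: signal is the Cy5 over europium emission ratio at 671 and 618 nm; 0% = plate median of compound wells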
TDP2 absorb = TDP2 (human) inhibition, absorbance primary screen; O95551; recombinant TDP2, T5PNP hydrolysis, p-nitrophenol absorbance 415 nm; inhibition, % at 12.8 µM; hit rate 0.34% among 370,000;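 active means inhibition above the mean of all tested compounds plus 3 SD, set per campaign, cut at about 25% in these data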;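 further: 0% = DMSO with enzyme and 100% = buffer with substrate but no TDP2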
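test system = human TDP2 enzyme | input = TDP2 enzyme at 120 nM final | medium = 50 mM Tris-HCl pH 7.5 with Mg2+, KCl, DTT, BSA | also added = T5PNP substrate, 5 mM | times = 2 h at 37 °C | technique = epi absorbance | benchmarks = high control without enzyme, low control DMSO plus TDP2 | replication = each compound tested once, singlicate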
MBD2 DNA inh = MBD2-methylated oligo binding inhibition | TR-FRET, MBD2 binding to methylated oligonucleotide | hit rate 0.31% among 370,000 | inhibition, % at 4.4 µM | Q9UBB5; in the data active means inhibition above about 13%
Target sequence (Q9UBB5 whole entry, looked up): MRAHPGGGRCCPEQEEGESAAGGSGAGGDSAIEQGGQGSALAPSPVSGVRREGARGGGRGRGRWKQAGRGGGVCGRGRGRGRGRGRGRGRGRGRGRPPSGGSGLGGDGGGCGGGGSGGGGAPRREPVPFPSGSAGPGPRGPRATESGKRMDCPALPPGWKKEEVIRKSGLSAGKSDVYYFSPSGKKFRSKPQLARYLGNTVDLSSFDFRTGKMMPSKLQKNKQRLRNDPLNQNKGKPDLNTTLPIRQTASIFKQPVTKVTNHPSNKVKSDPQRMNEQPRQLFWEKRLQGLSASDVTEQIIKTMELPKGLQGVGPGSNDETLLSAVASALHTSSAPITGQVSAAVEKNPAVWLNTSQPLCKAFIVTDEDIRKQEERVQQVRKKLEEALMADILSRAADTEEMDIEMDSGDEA
UHRF1 MBD2 ctr = blocks human UHRF1 binding to methylated DNA; inhibition, % at 4.4 µM; Q96T88; UHRF1 binding to methylated oligo, TR-FRET; hit rate 0.75% among 370,000; in the data active means inhibition above about 21%;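 further: UHRF1 SRA domain binding a hemimethylated CpG hairpin DNA probe; 0% = median of test compound wells and 100% = reference inhibitor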
TDP2 inh conf = confirmation of human TDP2 inhibitors; shares compounds with TDP2 absorb; recombinant human TDP2, absorbance read-out; inhibition, % at 12.8 µM; hit rate 22% among 1,100; in the data active means inhibition above about 25%;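 further: 0% = vehicle with enzyme and 100% = no enzyme buffer only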
The depositor's hits bear a star.

For CC(=O)N(C1=C(N)C(=O)c2ccccc2C1=O)c1ccccc1 the results were LEDGF integ inh 12.1, TDP2 absorb 29.4*, MBD2 DNA inh -15.5, UHRF1 MBD2 ctr -11.5 and TDP2 inh conf 20.2.
For Cc1cccc(CNC(=S)OC2CCC23CCC(c2ccccc2)CC3)c1 (configuration not stated) the results were LEDGF integ inh -0.6, TDP2 absorb 0.5, MBD2 DNA inh -1.0 and UHRF1 MBD2 ctr -1.5.
For CCn1cc(C(=O)Nc2ncccc2O)c(=O)c2cc(F)c(N3CCN(C(=O)c4ccco4)CC3)cc21 the results were LEDGF integ inh 1.7, TDP2 absorb 27.6*, MBD2 DNA inh -1.6, UHRF1 MBD2 ctr -5.5 and TDP2 inh conf -2.0.
`COC(=O)C1CN(Cc2cn(Cc3ccccc3)nn2)CCS(=O)(=O)N1Cc1ccc(OC)cc1` (configuration not stated) gave LEDGF integ inh -0.5, TDP2 absorb 2.3, MBD2 DNA inh 1.9 and UHRF1 MBD2 ctr -1.2.
O=C(NC(Cc1ccccc1)C(=O)O)/C(=C/c1ccccc1)NC(=O)c1ccccc1 (configuration not stated) was read as LEDGF integ inh 1.0, TDP2 absorb -2.5, MBD2 DNA inh 9.7 and UHRF1 MBD2 ctr 8.5.
`CC[C@H](C)[C@H](NC(N)=O)C(=O)NCCc1ccc(OC)c(OC)c1` gave LEDGF integ inh -1.4, TDP2 absorb 24.7*, MBD2 DNA inh 1.6, UHRF1 MBD2 ctr -0.3 and TDP2 inh conf 11.1.
`COc1ccc(/C(O)=C2/C(=O)C(=O)N(CC3CCCO3)C2c2cccc(OC)c2)cc1` (configuration not stated) gave LEDGF integ inh 0.9, TDP2 absorb 8.4, MBD2 DNA inh 0.5 and UHRF1 MBD2 ctr 0.4.
Screening O=C(c1ccc(F)cc1Cl)N1CCC(Oc2cccnc2)CC1 returned LEDGF integ inh 6.4, TDP2 absorb -7.4, MBD2 DNA inh 1.0 and UHRF1 MBD2 ctr -3.0.
For S=C(N/N=C/c1ccc2c(c1)OCO2)NC1CC2CCC1C2 (configuration not stated) the results were LEDGF integ inh 3.6, TDP2 absorb 25.6*, MBD2 DNA inh -0.6, UHRF1 MBD2 ctr -2.3 and TDP2 inh conf 6.6.
For COCC(C)n1c(C)cc(C(=O)COC(=O)CCc2nc3ccccc3c(=O)[nH]2)c1C (configuration not stated) the results were LEDGF integ inh 0.4, TDP2 absorb 31.2*, MBD2 DNA inh 1.1, UHRF1 MBD2 ctr 26.0* and TDP2 inh conf 11.3.
`Cc1cc2c(nc1C)CCCN2S(=O)(=O)c1cccs1` gave LEDGF integ inh 4.9, TDP2 absorb -7.4, MBD2 DNA inh 3.1 and UHRF1 MBD2 ctr -1.1.
`COc1cc2c(c(OC)c1O)C(=O)CO2` gave LEDGF integ inh -3.8, TDP2 absorb 24.8*, MBD2 DNA inh 2.8, UHRF1 MBD2 ctr -3.0 and TDP2 inh conf -4.4.
COc1cc(OC)cc(C(=O)Nc2nc3ccccc3[nH]2)c1 was read as LEDGF integ inh 1.6, TDP2 absorb 0.1, MBD2 DNA inh 3.0 and UHRF1 MBD2 ctr -3.5.
COC(=O)[C@]12C[C@H](CC(=O)NCc3cccc(C(F)(F)F)c3)C(=O)N(Cc3ccccc3)C1=C[C@H](C(C)(C)C)O[C@@H]2C was read as LEDGF integ inh -3.8, TDP2 absorb 8.8, MBD2 DNA inh -2.2 and UHRF1 MBD2 ctr 0.4.
COc1ccc(OCC(=O)NS(=O)(=O)c2ccccc2)cc1 was read as LEDGF integ inh 0.1, TDP2 absorb 29.2*, MBD2 DNA inh -6.3, UHRF1 MBD2 ctr -1.9 and TDP2 inh conf 5.7.
For CCCCNC(=O)C[C@@H]1C(=O)N(Cc2ccc(OC)cc2)/C2=C/CCCCC[C@@]21C(=O)OCC the results were LEDGF integ inh 6.5, TDP2 absorb -12.7, MBD2 DNA inh -6.3 and UHRF1 MBD2 ctr 3.0.
Cn1[nH]c(CSc2ccc(Cl)cc2)cc1=O was read as LEDGF integ inh 5.7, TDP2 absorb 48.3*, MBD2 DNA inh 2.4, UHRF1 MBD2 ctr 2.0 and TDP2 inh conf 3.0.
`CCCC#Cc1ccc(CC[C@H]2O[C@H]3CC[C@@H](CO)O[C@H]3C[C@H]2NC(=O)CN2CCOCC2)cc1` gave LEDGF integ inh 6.7, TDP2 absorb -5.0, MBD2 DNA inh -3.5 and UHRF1 MBD2 ctr 6.5.
Screening Cc1nn(-c2ccccc2)c(C)c1C=NNC(=O)CSc1nc2ccccc2n1C returned LEDGF integ inh 0.8, TDP2 absorb -9.2, MBD2 DNA inh 7.6 and UHRF1 MBD2 ctr 4.0.
Screening COC(=O)[C@]12C[C@H](CC(=O)NCc3cccc4ccccc34)C(=O)N(CCC3=CCCCC3)C1=C[C@H](C(C)(C)C)O[C@@H]2C returned LEDGF integ inh -2.5, TDP2 absorb 3.6, MBD2 DNA inh -1.6 and UHRF1 MBD2 ctr 0.8.
CCN(CC)c1ccc(/C=C2\C(=O)N(c3nnc(C)c(=O)[nH]3)N=C2C)cc1 was read as LEDGF integ inh 4.2, TDP2 absorb 26.0*, MBD2 DNA inh -4.8, UHRF1 MBD2 ctr -3.5 and TDP2 inh conf 4.2.
Screening Nc1cccc2nsnc12 returned LEDGF integ inh 6.3, TDP2 absorb 59.9*, MBD2 DNA inh -6.0, UHRF1 MBD2 ctr -4.7 and TDP2 inh conf 5.0.
For COC(=O)C1=C(C)N(Cc2ccccc2C(F)(F)F)C(=NCc2ccc(C(F)(F)F)cc2)NC1c1cccc(F)c1 (configuration not stated) the results were LEDGF integ inh -4.2, TDP2 absorb -0.3, MBD2 DNA inh -4.9 and UHRF1 MBD2 ctr 0.1.
For CCc1ccc(NC(=O)Nc2cc(C(=O)NCC3CCCO3)ccc2N2CC3CC(C2)c2cccc(=O)n2C3)cc1 (configuration not stated) the results were LEDGF integ inh 3.1, TDP2 absorb 24.9*, MBD2 DNA inh -1.8, UHRF1 MBD2 ctr -1.6 and TDP2 inh conf 1.9.
For COc1ccccc1-n1ccnc(SCC(=O)NCc2ccccc2Cl)c1=O the results were LEDGF integ inh -0.2, TDP2 absorb 28.9*, MBD2 DNA inh -0.8, UHRF1 MBD2 ctr 0.2 and TDP2 inh conf 4.5.
`CCCCOC(=O)/C=C\C(=O)NC(N)=O` gave LEDGF integ inh 0.1, TDP2 absorb 25.6*, MBD2 DNA inh 3.6, UHRF1 MBD2 ctr -1.1 and TDP2 inh conf 2.5.
Cc1onc(-c2ccccc2)c1C(=O)OCC(=O)c1ccccc1 was read as LEDGF integ inh -1.9, TDP2 absorb -1.1, MBD2 DNA inh 2.6 and UHRF1 MBD2 ctr 1.4.
Screening COc1cccc(C2/C(=C(\O)c3ccc4c(c3)OCCO4)C(=O)C(=O)N2CC2CCCO2)c1 (configuration not stated) returned LEDGF integ inh 1.1, TDP2 absorb 34.7*, MBD2 DNA inh -0.1, UHRF1 MBD2 ctr -1.8 and TDP2 inh conf 3.3.
Screening O=C(NN=c1c(=O)c2ccccc2c1=O)c1ccccc1 returned LEDGF integ inh 9.0, TDP2 absorb 57.0*, MBD2 DNA inh -7.6, UHRF1 MBD2 ctr -2.0 and TDP2 inh conf 78.0*.
For CCOC(=O)C(=O)C1=CN(Cc2ccccc2)C=C(C#N)C1 the results were LEDGF integ inh -0.7, TDP2 absorb 26.8*, MBD2 DNA inh -1.1, UHRF1 MBD2 ctr -5.6 and TDP2 inh conf 11.0.
Screening N#Cc1sc2nc(-c3ccccc3)cc(-c3ccco3)c2c1N returned LEDGF integ inh 7.6, TDP2 absorb 54.1*, MBD2 DNA inh -5.3, UHRF1 MBD2 ctr -5.8 and TDP2 inh conf 56.4*.
